In PMC7867784 (Translational Lung Cancer Research, 2021):
Values joined by “and” are separate entries in the source; they are usually repeats but may differ in a detail not shown here. Identical values can stand only once. Like-named read-outs stand apart in the source and are kept apart here.

Columns and labels:
[1] = cited from earlier work; for Cmax: AF-002JG study; for AUC0-10: global study
[2] = ALL-RET pharmacokinetic analysis; type: in vivo, human; settings: for free fraction of Cmin in a steady state: 450 mg BID; for AUC / Cmax / concentration at 10 h / Tmax: human, plasma, oral; for concentration at 10 h: Cmin (plasma concentration at 10 h after administration), mean ± SD [min–max]; for Tmax: median [min–max]
[3] = test system: RET-fusion positive NSCLC cells; settings: cited from earlier work
RET-rearranged NSCLC [4] = assay: ALL-RET phase 1/2 trial: antitumor efficacy; type: in vivo, human
In short: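 Patients with RET-rearranged NSCLC confirmed by at least 2 of 3 methods (multiplex RT-PCR, break-apart FISH, targeted NGS), previously treated with ≥1 chemotherapy regimen, ECOG PS 0–2, with measurable lesions. The test compound was given BID in 21-day cycles until respite, dose reduction or discontinuation criteria were met. Response was assessed by RECIST v1.1 on central review. DCR was defined as CR+PR+SD lasting at least 8 weeks.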

RET-rearranged NSCLC [5] = settings: 600 mg BID, non-Japanese RET rearrangement NSCLC, out of 8 patients; cited from earlier work
[6] = 450 mg, Day 15, 450 mg BID, N=5
[7] = 600 mg, Day 15, 600 mg BID, N=3
[8] = 450 mg BID, 25 RET-TKI-naïve patients
[9] = 450 mg BID, RET-TKI-naïve (n=25)
[10] = 450 mg BID, of 25 RET-TKI-naïve patients

CCc1cc2c(cc1N1CCC(N3CCOCC3)CC1)C(C)(C)c1[nH]c3cc(C#N)ccc3c1C2=O [alectinib]
Cmax ([1]; 460 mg BID): 618 ± 165 ng/mL
AUC0-10 ([1]; 460 mg BID): 4,980±1,340 ng·h/mL
Cmax ([1]; 600 mg BID): 676 ± 186 ng/mL
AUC0-10 ([1]; 600 mg BID): 5,400±1,400 ng·h/mL
free fraction of Cmin in a steady state [2]: < 4.8 ng/mL
free fraction of Cmin in a steady state ([2]; equivalent of ng/mL value): < 10 nM
AUC ([2]; 450 mg): 4820 ng·h/mL
Cmax ([2]; 450 mg): 576 ± 215 ng/mL
concentration at 10 h ([2]; 450 mg, Day 1, 450 mg, N=6): 118 ng/mL
concentration at 10 h [2, 6]: 483 ng/mL
Tmax ([2]; 450 mg, Day 1, 450 mg, N=6): 5.91 h
Tmax [2, 6]: 7.97 h
AUC ([2]; 600 mg): 8600 ng·h/mL
Cmax ([2]; 600 mg): 1050 ng/mL
concentration at 10 h ([2]; 600 mg, Day 1, 600 mg, N=6): 278 ng/mL
concentration at 10 h [2, 7]: 911 ng/mL
Tmax ([2]; 600 mg, Day 1, 600 mg, N=6): 7.01 h
Tmax [2, 7]: 5.77 h
growth of RET-rearranged tumor cells ([3]; in vitro and in vivo, pre-clinical studies): inhibit the growth
IC50 ([3]; read-out: IC50 in RET-fusion positive NSCLC cells): < 300 nM
patients who could continue treatment for more than 1 year (RET-rearranged NSCLC [4]; 450 mg BID): 5
DCR (disease control rate, at 8 weeks) (RET-rearranged NSCLC [4]; [8]): 52%
patients with disease stabilization for more than 1 year (RET-rearranged NSCLC [4]; [8]): 5
patients with disease stabilization for more than 1 year, percent (RET-rearranged NSCLC [4]; [8]): 20%
ORR (objective/overall response rate) (RET-rearranged NSCLC [4]; 450 mg BID, 25 RET-TKI-naïve patients, central review): 4%
median PFS (RET-rearranged NSCLC [4]; 450 mg BID, 25 RET-TKI-naïve patients, 95% CI 2.0–5.4): 3.4 months
median OS (RET-rearranged NSCLC [4]; 450 mg BID, 25 RET-TKI-naïve patients, 95% CI 5.4–NE): 19.0 months and 19 months
Best overall response NE (not evaluated), % (RET-rearranged NSCLC [4]; [9]): 8%
Best overall response PD, % (RET-rearranged NSCLC [4]; [9]): 40%
Best overall response PR, % (RET-rearranged NSCLC [4]; [9]): 4%
Best overall response SD, % (RET-rearranged NSCLC [4]; [9]): 48%
patients with disease control at 8 weeks (RET-rearranged NSCLC [4]; [10]): 13
patients with objective response (RET-rearranged NSCLC [4]; [10]): 1
treatment duration of the patient who showed PR (RET-rearranged NSCLC [4]; one patient with KIF5B-RET, phase 2, 450 mg BID): ~2 years
activity against RET-rearranged NSCLC (conclusion) (RET-rearranged NSCLC [4]; phase 1/2, Japanese patients): limited activity
patients with PR (RET-rearranged NSCLC [5]): 4
